A word on the pIC50: it is the negative decadic logarithm of the IC50, by convention in mol/L. Usually pKi stands for the Ki on a negative log10 scale, so that one unit is a factor of ten.

pIC50, pKi: −log10 of the molar value.

Test [1] can be described thus: Inhibition of Mycobacterium tuberculosis InhA assessed as effect on NADH oxidation incubated for 10 mins by spectrophotometry.
Test [2] is described as follows: Inhibition of Mycobacterium tuberculosis InhA assessed as residual enzyme activity by measuring NADH oxidation at 100 uM incubated for 10 mins by spectrophotometry.
The nature of test [3]: Mixed type inhibition of Mycobacterium tuberculosis InhA assessed as effect on NADH oxidation incubated for 10 mins by spectrophotometry. A digest of the protocol:
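Inhibition type and Ki were taken from the continuous spectrophotometric InhA assay. DD-CoA was the substrate, and its Km was determined alongside.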

Take `COc1ccc(-c2[nH]c3ccccc3c2CCC(=O)Nc2ncccc2C)cc1`: the pIC50 in test [1] is 4.85. In test [2], the Activity was above 50%.

Take `Cc1c(CN(C)C(=O)/C=C/c2cnc3c(c2)CCC(=O)N3)c2ccccc2n1C`: the Activity in test [2] was above 50%.

Turning to `Oc1cc(Cl)ccc1Oc1ccc(Cl)cc1Cl`, the Activity in test [2] is above 50%.

Turning to `Cc1cc2ncn(Cc3ccc(Cl)c(Cl)c3)c2cc1C`, the pIC50 in test [1] is 5.00. Also, in test [2], the Activity is above 50%. Moreover, the pKi in test [3] was 5.40.

Values taken from ChEMBL document CHEMBL4715801, “Discovery of Mycobacterium tuberculosis InhA Inhibitors by Binding Sites Comparison and Ligands Prediction” (J Med Chem, 2016).
